Measurements as given in ChEMBL document CHEMBL1132241, “Novel multidrug resistance reversal agents” (J Med Chem, 1999).

Legend:
[1] = In vitro concentration at which 50% of human colon carcinoma cells (S1-B1-20) resistant to bisantrene have survived; type: ADME, cell-based, S1B1-20; conditions: S1-B1-20 human colon carcinoma cells resistant to bisantrene, read-out: LD50 (the source's name)
Method in brief: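 S1-B1-20 cells (LS 174 T-derived S1 clone selected in bisantrene over 12–16 weeks), trypsinized, 20 000 cells/well. Test agent alone in DMSO (≤0.1% final), 0.1–80 µM, 3 days at 37 °C, 7% CO2. Survival by sulforhodamine B read at 540 nm versus untreated cells. Two to four measurement sets were made, and the value is the concentration giving 50% survival from a best-fit curve.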

S1B1-20 = test: In vitro concentration required to inhibit tumor activity on subclone of human colon carcinoma cells (S1-B1-20) resistant to bisantrene; type: functional, cell-based
Method in brief: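 S1-B1-20 cells (S1 clone of LS 174 T, selected in bisantrene over 12–16 weeks) plated at 20 000 cells/well with or without 20 μM bisantrene, plus test agent 0.1–80 μM from DMSO stock (final DMSO ≤0.1%). 3 days, 37 °C, 7% CO2. Survival by sulforhodamine B at 540 nm. IC50 from best-fit curve of difference score (survival alone minus survival with bisantrene) at 50; 2–4 sets of measurements.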

[2] = Partition coefficient (logP); type: physicochemical; conditions: octanol/water
Mus musculus [3] = test: Percent tumor growth inhibition against human epidermoid carcinoma KB/8.5 implanted subcutaneously in mice at 100 mg/kg of compound along with 8 mg/kg (DOX ) was determined; type: functional
Method in brief: (§1)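 Athymic nude mice bearing sc KB/8.5 tumors (8×10^6 cells, colchicine withdrawn for two passages), grouped at 100–300 mg tumor mass, 5–10 mice/group. Doxorubicin 8 mg/kg given once iv; reversal agent or placebo given sc 2 h before and 2 h after. Tumor mass on day 14 used for relative tumor growth versus doxorubicin alone; Student t-test on log RTG.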

Mus musculus [4] = test: Relative tumor growth inhibition against human epidermoid carcinoma KB/8.5 implanted subcutaneously only in mice at 8 mg/kg (DOX); type: functional; conditions: route subcutaneous
Method in brief: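 KB/8.5 cells grown in RPMI 1640 with 5% fetal calf serum plus colchicine (10 ng/mL), which was removed for two passages. 8 × 10^6 cells were then implanted sc in athymic nude mice. At 100-300 mg tumor mass, mice were grouped 5-10/group. Doxorubicin was given as a single iv dose (8 mg/kg). Tumor mass was measured on day 14, and relative growth was compared with saline control.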

Mus musculus [5] = test: Percent tumor growth inhibition against human epidermoid carcinoma KB/8.5 implanted subcutaneously in mice at 200 mg/kg of compound along with 8 mg/kg (DOX ) was determined; type: functional; method in brief: as §1
Mus musculus [6] = test: Percent increase in mean life span in mice infected with leukemia P388/VCR, at 25 mg/Kg dose; type: functional
Method in brief: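 CDF1 mice (groups of 10–15) were implanted ip with 1 × 10^6 P388/VCR cells. Agent plus 0.2 mg/kg vincristine were given together ip once daily on days 1–7, starting 1 day post-implant, in cremophor/ethanol or propylene glycol/ethanol vehicle. Survival was recorded to 30 days. Result is the % increase in mean life span versus placebo control.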

Mus musculus [7] = test: Percent increase in mean life span relative to treatment with an equivalent dose of vincristine alone at 25 mg/kg in mice with vincristine-resistantmurine leukemia P388/VCR cells; type: functional
Method in brief: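 CDF1 mice were implanted ip with 1 × 10^6 P388/VCR cells. Agent and 0.2 mg/kg vincristine were given simultaneously ip once daily, days 1–7. Mean survival over up to 30 days was compared with vincristine alone at an equivalent dose, giving % increase in life span. Student t-test was applied to mean survival time.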

Mus musculus [8] = test: Percent increase in mean life span when 0.2 mg/kg vincristine was administered ip once daily on days 1-7, in mice infected with leukemia P388/VCR; type: functional; set-up: concentration or dose not given beside the values; conditions: route intraperitoneal
Method in brief: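 CDF1 mice bearing ip P388/VCR (1 × 10^6 cells) received 0.2 mg/kg vincristine ip once daily on days 1–7. Mean survival to 30 days was expressed as % increase in life span relative to placebo control.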

SMILES | CC50 [1] [µM] | IC50 (S1B1-20; Homo sapiens, S1B1-20) [µM] | logP ([2]; read-out: logP) | Relative tumor growth (Mus musculus [4]) | other results
COc1ccc(C(C#N)(CCCCCN2CCc3cc(OC)c(OC)cc3C2)Sc2ccccn2)cc1OC (stereo not given) | 50.8 | 2.12 | 4.72 | – | –
COc1ccc(CCN(C)CCCC(C#N)(c2ccc(OC)c(OC)c2)C(C)C)cc1OC (stereo not given) [VERAPAMIL] | – | 17.3 | – | – | –
COc1ccc(C(CCCCCCN2CCc3cc(OC)c(OC)c(OC)c3C2)Sc2ccc(C)cc2)cc1OC (stereo not given) | 14 | 0.7 | 7.38 | 64 | TGI (Mus musculus [3]): 54%
COc1cc2c(cc1O)CN(CCCCCC(C#N)(Sc1ccc(C)cc1)c1ccc(OC)c(OC)c1)C2 (stereo not given) | – | – | 5.78 | – | –
COc1ccc(C(C#N)(Cc2cccc(CN3CCc4cc(OC)c(OC)cc4C3)c2)Sc2ccc(C)cc2)cc1OC (stereo not given) | 23.3 | 2.19 | 5.91 | – | –
COc1ccc(C(C#N)(CCCCCN2Cc3cc(OC)c(OCCCl)cc3C2)Sc2ccc(C)cc2)cc1OC (stereo not given) | – | – | 6.14 | – | –
COc1ccc(C(CCCCCN2CCc3cc(OC)c(OC)cc3C2)SC(C)(C)C)cc1OC (stereo not given) | 76.8 | 3.58 | 6.54 | 67 | TGI (Mus musculus [5]): 53%
COc1ccc(C(CCCCCN2CCc3cc4c(cc3C2)OCO4)Sc2ccc(C)cc2)cc1OC (stereo not given) | 24.9 | – | 7.31 | 100 | TGI (Mus musculus [5]): 57%
COc1ccc(C(C#N)(CCCCN2CCc3cc(OC)c(OC)cc3C2)Sc2ccc(C)cc2)cc1OC.ClCCl (stereo not given) | – | – | – | – | logP [2]: 5.65
COc1ccc(C(C#N)(CCCCCN2CCc3cc(OC)c(OCCN(C)C)cc3C2)Sc2ccc(C)cc2)cc1OC (stereo not given) | 6.68 | – | 6.1 | – | –
COc1ccc(C(C#N)(CCCCN2CCc3cc(OC)c(OC)cc3C2)Sc2ccc(C)cc2)cc1OC (stereo not given) | 41.8 | 0.62 | 5.65 | – | –
COc1ccc(C(CCCCCCN2Cc3cc(OC)c(OC)cc3C2)Sc2ccc(C)cc2)cc1OC (stereo not given) | 22.1 | 1.84 | 7.32 | 75 | TGI (Mus musculus [3]): 60%
COc1cc2c(cc1OC)CN(CCCCCCC(Sc1ccc(C)cc1)c1ccc(OC)c(O[Si](C)(C)C(C)(C)C)c1)CC2 (stereo not given) | 49.1 | 10.7 | – | – | logP [2]: 11.68
COc1ccc(CC2c3cc(OC)c(OC)cc3CCN2CCCCCC(C#N)(Sc2ccc(C)cc2)c2ccc(OC)c(OC)c2)cc1OC (stereo not given) | 78.2 | 1.06 | 7.57 | 64 | TGI (Mus musculus [5]): 58%
COc1ccc(C(CCCCCCN2CCc3cc(OC)c(OC)cc3C2)Sc2ccc(C)cc2)cc1OC (stereo not given) | 13.2 | 0.9 | 7.95 | 45 | TGI (Mus musculus [3]): 64%
COc1ccc2c(c1)CCN(CCCCCC(Sc1ccc(C)cc1)c1ccc(OC)c(OC)c1)C2 (stereo not given) | 22.2 | 3.09 | 7.88 | – | –
COc1ccc(C(C#N)(CCCCCN2Cc3cc(OC)c(OC)cc3C2)SC2CCCCC2)cc1OC (stereo in doubt; 46) | 11.8 | 0.26 | 5.65 | – | –
COc1cc2c(cc1OC)CN(CCCCCC(Sc1ccc(C)cc1)c1ccc(OC(F)(F)F)cc1)CC2 (stereo not given) | 16.9 | 2.07 | 8.44 | 100 | TGI (Mus musculus [3]): 51%
COc1ccc(C(C#N)(CCCCCN2Cc3cc(Cl)c(Cl)cc3C2)Sc2ccc(C)cc2)cc1OC (stereo not given) | – | 10.5 | 7.4 | 57 | TGI (Mus musculus [5]): 94%
COc1cc2c(cc1OC)CN(CCCCCCC(Sc1ccc(C)cc1)c1ccc(OC)c(OCCCl)c1)CC2 (stereo not given) | 10.3 | 0.96 | 8.54 | – | –
COc1cc2c(cc1O)CN(CCCCCC(C#N)(Sc1ccc(C)cc1)c1ccc(OC)c(OC)c1)CC2 (stereo not given) | 24.9 | 3.11 | 5.9 | – | –

SMILES | CC50 [1] [µM] | IC50 (S1B1-20; Homo sapiens, S1B1-20) [µM] | logP ([2]; read-out: logP) | Relative tumor growth (Mus musculus [4]) | other results
COc1ccc(C(C#N)(CCCCCN2CCc3cc(OC)c(OCCCl)cc3C2)SC2CCCCC2)cc1OC (stereo not given) | – | – | 6.87 | – | –
COc1ccc(C(C#N)(CCCCCN2CCc3ccccc3C2)Sc2ccc(C)cc2)cc1OC (stereo not given) | 24.7 | 2.56 | 6.72 | – | ILS at 25 mg/kg (Mus musculus [6]): 27%; ILS at 25 mg/kg (Mus musculus [7]): 11%; ILS (Mus musculus [8]): 14%
COc1ccc(C(CCCCCN2CCc3cc(OC)c(OC)cc3C2)SCc2ccccc2)cc1OC (stereo not given) | 15.1 | 1.98 | 6.63 | 77 | TGI (Mus musculus [3]): 68%
COc1ccc(C(C#N)(CCCCCN2CCc3cc(OC)c(OCc4ccccc4)cc3C2)Sc2ccc(C)cc2)cc1OC (stereo not given) | 40 | 0.85 | 7.95 | 100 | TGI (Mus musculus [5]): 71%
COc1cc2c(cc1OC)CN(CCCCCCC(Sc1ccc(C)cc1)c1ccc(F)cc1)CC2 (stereo not given) | 27 | 2.7 | 8.63 | – | –
COc1ccc(C(CCCCCCN2CCc3cc(OC)c(OC)cc3C2)Sc2ccc(C)cc2)cc1O (stereo not given) | 13.1 | 0.84 | 7.67 | 75 | TGI (Mus musculus [5]): 54%
COc1ccc(C(C#N)(CCCCCN2CCc3cc(OC)c(OC)cc3C2)SC2CCCCC2)cc1OC (stereo not given) | 14 | 0.46 | 6.28 | 67 | TGI (Mus musculus [3]): 69%
COc1ccc(C(C#N)(CC#CCCN2CCc3cc(OC)c(OC)cc3C2)Sc2ccc(C)cc2)cc1OC (stereo not given) | 36 | 0.97 | 5.52 | – | –
COc1cc2c(cc1O)CN(CCCCCC(C#N)(SC1CCCCC1)c1ccc(OC)c(OC)c1)CC2 (stereo not given) | – | – | 6 | – | –
COc1ccc(C(C#N)(CCCCCN2CCc3cc(OC)c(OCCn4ccnc4)cc3C2)Sc2ccc(C)cc2)cc1OC (stereo in doubt; 48) | 11.6 | 0.53 | 5.86 | – | –
CCC(CCCCCN1CCc2cc(OC)c(OC)cc2C1)(Sc1ccc(C)cc1)c1ccc(OC)c(OC)c1 (stereo not given) | 11.8 | 1.23 | 8.34 | 77 | TGI (Mus musculus [3]): 72%
COc1ccc(C(C#N)(CCCCCN2CCc3cc(OC)c(OCCn4ccnc4)cc3C2)SC2CCCCC2)cc1OC (stereo not given) | 8.39 | 0.96 | 5.96 | – | –
COc1ccc(C(CCCN2CCc3cc(OC)c(OC)cc3C2)Sc2ccc(C)cc2)cc1OC (stereo not given) | 25.8 | 1.23 | 6.36 | – | –
COc1cc2c(cc1OC)CN(CCCCCCC(Sc1ccc(C)cc1)c1ccc(OC)c(OCCn3ccnc3)c1)CC2 (stereo in doubt; 37b) | 5.52 | – | 7.63 | – | IC50 (S1B1-20; s1b1-20): 0.69 µM; TGI (Mus musculus [3]): 67%; Relative tumor growth (Mus musculus [4]; 8 mg/kg): 72
CCCCCSC(CCCCCN1CCc2cc(OC)c(OC)cc2C1)c1ccc(OC)c(OC)c1 (stereo not given) | 16.3 | 0.5 | 5.66 | – | –
COc1ccc(C(C#N)(CCCCCN2Cc3cc(OC)c(OCCn4ccnc4)cc3C2)Sc2ccc(C)cc2)cc1OC (stereo not given) | 8.37 | 0.5 | 5.23 | – | –
COc1cc2c(cc1OC)CN(CCCCCC(Sc1ccc(C)cc1)c1ccc3c(c1)OCO3)CC2 (stereo not given) | 15.9 | 0.5 | 7.31 | 100 | TGI (Mus musculus [5]): 39%
COc1ccc(C(CCCCCN2CCc3cc(OC)c(OC)cc3C2)SC2CCCCC2)cc1OC (stereo not given) | 16.1 | 0.73 | 7.33 | 67 | TGI (Mus musculus [3]): 57%
COc1ccc(C(C#N)(CCCCCN2CCc3cc4c(cc3C2)OCO4)Sc2ccc(C)cc2)cc1OC (stereo not given) | 30 | 3.09 | 6.08 | – | ILS at 25 mg/kg (Mus musculus [6]): 38%; ILS at 25 mg/kg (Mus musculus [7]): 16%; ILS (Mus musculus [8]): 24%
COc1ccc(C(C#N)(CCCN2CCc3cc(O)c(O)cc3C2C)Sc2ccc(C)cc2)cc1OC (stereo not given) | – | 4.7 | 4.92 | – | –
